According to ChEMBL document CHEMBL5108036, “A concise SAR-analysis of antimicrobial cationic amphipathic barbiturates for an improved activity-toxicity profile” (Eur J Med Chem, 2022):

Assays:
Pseudomonas aeruginosa = test: Antibacterial activity against Pseudomonas aeruginosa ATCC 27853 incubated for 48 hrs and measured by broth microdilution assay; assay type: functional
Procedure, shortened: (§1)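 MICs in µg/mL were measured against the reference strains S. aureus ATCC 9144, B. subtilis 168, E. coli ATCC 25922 and P. aeruginosa ATCC 27853. Compounds were tested as di-TFA salts.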

Escherichia coli = test: Antibacterial activity against Escherichia coli ATCC 25922 incubated for 48 hrs and measured by broth microdilution assay; assay type: functional; procedure, shortened: as §1
[1] = Selectivity index, ratio HC50 for hemolytic activity in human RBC to MIC for antibacterial activity against Bacillus subtilis 168; assay type: toxicity; settings: human red blood cells (erythrocytes)
Procedure, shortened: (§2)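 SI is the ratio of RBC lysis EC50 to MIC for each reference strain.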

[2] = Selectivity index, ratio HC50 for hemolytic activity in human RBC to MIC for antibacterial activity against Pseudomonas aeruginosa ATCC 27853; assay type: toxicity; settings: human red blood cells (erythrocytes); procedure, shortened: as §2
Bacillus subtilis = test: Antibacterial activity against Bacillus subtilis 168 incubated for 48 hrs and measured by broth microdilution assay; assay type: functional; procedure, shortened: as §1
[3] = (§3) Hemolytic activity in human RBC measured after 1 hr by microplate reader method; assay type: toxicity, cell-based, Erythrocyte; settings: human, human red blood cells (erythrocytes)
Procedure, shortened: (§4)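 Human red blood cell lysis was used as the cytotoxicity read-out, expressed as EC50 in µg/mL. The highest concentration tested was 500 µM. Compounds were tested as di-TFA salts.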

Staphylococcus aureus = test: Antibacterial activity against Staphylococcus aureus ATCC 9144 incubated for 48 hrs and measured by broth microdilution assay; assay type: functional; procedure, shortened: as §1
[4] = Selectivity index, ratio HC50 for hemolytic activity in human RBC to MIC for antibacterial activity against Escherichia coli ATCC 25922; assay type: toxicity; settings: human red blood cells (erythrocytes); procedure, shortened: as §2
[5] = Solubility in pure water; assay type: physicochemical
[6] = Selectivity index, ratio HC50 for hemolytic activity in human RBC to MIC for antibacterial activity against Staphylococcus aureus ATCC 9144; assay type: toxicity; settings: human red blood cells (erythrocytes); procedure, shortened: as §2
Erythrocyte = test: as §3; assay type: toxicity, cell-based; settings: erythrocyte; procedure, shortened: as §4

Row | SMILES | MIC (Pseudomonas aeruginosa) | MIC (Escherichia coli) | selectivity ratio [1] | selectivity ratio [2] | MIC (Bacillus subtilis) | EC50 at 1 h [3] | MIC (Staphylococcus aureus) | selectivity ratio [4] | solubility [5] | selectivity ratio [6] | EC50 (Erythrocyte)
1 | NCCCN1C(=O)N(CCCN)C(=O)C(Cc2ccc(Br)c(Cl)c2)(Cc2ccc(Br)c(Cl)c2)C1=O.O=C(O)C(F)(F)F.O=C(O)C(F)(F)F | 16 µg/mL | 8 µg/mL | 81 | 20 | 4 µg/mL | 323 µg/mL | 8 µg/mL | 40 | < 1000 µg/mL | 40 | –
2 | Cl.Cl.N=C(N)NCCCN1C(=O)N(CCCNC(=N)N)C(=O)C(Cc2cc(C(F)(F)F)cc(C(F)(F)F)c2)(Cc2cc(C(F)(F)F)cc(C(F)(F)F)c2)C1=O | – | 8 µg/mL | – | – | – | – | 2 µg/mL | – | ≤ 1000 µg/mL | – | 118 µg/mL
3 | N=C(N)NCCCCN1C(=O)N(CCCCNC(=N)N)C(=O)C(Cc2cc(Br)cc(Br)c2)(Cc2cc(Br)cc(Br)c2)C1=O.O=C(O)C(F)(F)F.O=C(O)C(F)(F)F | 8 µg/mL | 2 µg/mL | 32 | 8 | 2 µg/mL | 62 µg/mL | 2 µg/mL | 32 | – | 32 | –
4 | Cl.Cl.NCCCN1C(=O)N(CCCN)C(=O)C(Cc2cc(C(F)(F)F)cc(C(F)(F)F)c2)(Cc2cc(C(F)(F)F)cc(C(F)(F)F)c2)C1=O | – | 8 µg/mL | – | – | – | – | 8 µg/mL | – | ≤ 1000 µg/mL | – | 224 µg/mL
5 | N=C(N)NCCCN1C(=O)N(CCCNC(=N)N)C(=O)C(Cc2cc(Br)cc(Br)c2)(Cc2cc(Br)cc(Br)c2)C1=O.O=C(O)C(F)(F)F.O=C(O)C(F)(F)F | 8 µg/mL | 4 µg/mL | 93 | 23 | 2 µg/mL | 187 µg/mL | 2 µg/mL | 47 | – | 93 | –
6 | Cl.Cl.N=C(N)NCCCN1C(=O)N(CCCNC(=N)N)C(=O)C(Cc2ccc(Br)c(Cl)c2)(Cc2ccc(Br)c(Cl)c2)C1=O | – | 8 µg/mL | – | – | – | – | 0.5 µg/mL | – | < 1000 µg/mL | – | 291 µg/mL
7 | Cl.Cl.NCCCN1C(=O)N(CCCN)C(=O)C(Cc2ccc(Br)c(Cl)c2)(Cc2ccc(Br)c(Cl)c2)C1=O | – | 8 µg/mL | – | – | – | – | 8 µg/mL | – | ≤ 1000 µg/mL | – | 271 µg/mL
8 | N=C(N)NCCCN1C(=O)N(CCCNC(=N)N)C(=O)C(Cc2ccc(Br)c(Cl)c2)(Cc2ccc(Br)c(Cl)c2)C1=O.O=C(O)C(F)(F)F.O=C(O)C(F)(F)F | 32 µg/mL | 8 µg/mL | – | – | 2 µg/mL | 348 µg/mL | 2 µg/mL | – | < 1000 µg/mL | – | –
9 | CC(C)(C)c1ccc(CC2(Cc3cc(Br)cc(Br)c3)C(=O)N(CCCNC(=N)N)C(=O)N(CCCNC(=N)N)C2=O)cc1.O=C(O)C(F)(F)F.O=C(O)C(F)(F)F (centres undefined) | 16 µg/mL | 2 µg/mL | 169 | 11 | 1 µg/mL | 169 µg/mL | 1 µg/mL | 85 | – | 169 | –
